How the values were obtained:
[1] = biological target: Cruzipain (Trypanosoma cruzi) (UniProt P25779); experiment: Inhibition of recombinant Trypanosoma cruzi cruzain at 5 uM using Z-FR-AMC as substrate and measured at 12 sec interval for 5 mins without preincubation by fluorimetric analysis relative to control
Summary of the method: (§1)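 Recombinant rhodesain or cruzain (1 nM) in 0.1 M sodium acetate pH 5.5, 0.01% Triton X-100, 1 mM β-mercaptoethanol. Compound at a single concentration, either without or after 10 min enzyme pre-incubation. Inhibition is relative to DMSO, with E-64 as positive control. Done in duplicate (primary screen) or triplicate.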

[2] = biological target: Cruzipain (Trypanosoma cruzi) (UniProt P25779); experiment: Inhibition of recombinant Trypanosoma cruzi cruzain at 5 uM using Z-FR-AMC as substrate preincubated for 10 mins followed by substrate addition and measured at 12 sec interval for 5 mins by fluorimetric analysis relative to control; conditions: time 15.0 min; summary of the method: as §1
[3] = biological target: Rhodesain (Trypanosoma brucei rhodesiense) (UniProt Q95PM0); experiment: Inhibition of recombinant Trypanosoma brucei rhodesain expressed in Pichia pastoris at 5 uM using Z-FR-AMC as substrate and measured at 12 sec interval for 5 mins without preincubation by fluorimetric analysis relative to control; summary of the method: as §1
Rhodesain (Trypanosoma brucei rhodesiense), sequence (Q95PM0 1-450): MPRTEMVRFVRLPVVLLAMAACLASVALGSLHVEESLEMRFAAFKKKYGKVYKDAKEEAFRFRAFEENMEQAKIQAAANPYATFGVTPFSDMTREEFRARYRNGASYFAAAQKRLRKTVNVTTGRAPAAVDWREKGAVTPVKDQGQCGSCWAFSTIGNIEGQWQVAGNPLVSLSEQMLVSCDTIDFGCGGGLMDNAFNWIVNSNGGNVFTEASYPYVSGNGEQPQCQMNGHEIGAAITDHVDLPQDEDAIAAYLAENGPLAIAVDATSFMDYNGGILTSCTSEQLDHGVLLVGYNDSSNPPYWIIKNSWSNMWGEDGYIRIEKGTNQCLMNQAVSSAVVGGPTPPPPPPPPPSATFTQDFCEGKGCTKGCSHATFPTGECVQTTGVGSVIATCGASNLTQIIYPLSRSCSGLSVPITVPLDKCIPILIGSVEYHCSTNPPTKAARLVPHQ

[4] = biological target: Rhodesain (Trypanosoma brucei rhodesiense) (UniProt Q95PM0); experiment: Inhibition of recombinant Trypanosoma brucei rhodesain expressed in Pichia pastoris at 5 uM using Z-FR-AMC as substrate preincubated for 10 mins followed by substrate addition and measured at 12 sec interval for 5 mins by fluorimetric analysis relative to control; conditions: time 15.0 min; summary of the method: as §1
[5] = biological target: Cruzipain (Trypanosoma cruzi) (UniProt P25779); experiment: Inhibition of recombinant Trypanosoma cruzi cruzain at 10 uM using Z-FR-AMC as substrate and measured at 12 sec interval for 5 mins without preincubation by fluorimetric analysis relative to control
Summary of the method: (§2)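 Recombinant rhodesain or cruzain (1 nM) in 0.1 M sodium acetate pH 5.5, 0.01% Triton X-100, 1 mM β-mercaptoethanol. Compound at a single concentration, either without or after 10 min enzyme pre-incubation. Z-FR-AMC 2.5 µM, read at 340/440 nm every 12 s for 5 min. Inhibition is relative to DMSO, with E-64 as positive control. Done in duplicate (primary screen) or triplicate.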

[6] = biological target: Cruzipain (Trypanosoma cruzi) (UniProt P25779); experiment: Inhibition of recombinant Trypanosoma cruzi cruzain at 10 uM using Z-FR-AMC as substrate preincubated for 10 mins followed by substrate addition and measured at 12 sec interval for 5 mins by fluorimetric analysis relative to control; conditions: time 15.0 min; summary of the method: as §2
[7] = biological target: Rhodesain (Trypanosoma brucei rhodesiense) (UniProt Q95PM0); experiment: Inhibition of recombinant Trypanosoma brucei rhodesain expressed in Pichia pastoris at 10 uM using Z-FR-AMC as substrate and measured at 12 sec interval for 5 mins without preincubation by fluorimetric analysis relative to control; summary of the method: as §2
[8] = biological target: Rhodesain (Trypanosoma brucei rhodesiense) (UniProt Q95PM0); experiment: Inhibition of recombinant Trypanosoma brucei rhodesain expressed in Pichia pastoris at 10 uM using Z-FR-AMC as substrate preincubated for 10 mins followed by substrate addition and measured at 12 sec interval for 5 mins by fluorimetric analysis relative to control; conditions: time 15.0 min; summary of the method: as §2
[9] = biological target: Cruzipain (Trypanosoma cruzi) (UniProt P25779); experiment: Inhibition of recombinant Trypanosoma cruzi cruzain at 20 uM using Z-FR-AMC as substrate and measured at 12 sec interval for 5 mins without preincubation by fluorimetric analysis relative to control; summary of the method: as §2
[10] = biological target: Cruzipain (Trypanosoma cruzi) (UniProt P25779); experiment: Inhibition of recombinant Trypanosoma cruzi cruzain at 20 uM using Z-FR-AMC as substrate preincubated for 10 mins followed by substrate addition and measured at 12 sec interval for 5 mins by fluorimetric analysis relative to control; conditions: time 15.0 min; summary of the method: as §2
[11] = biological target: Rhodesain (Trypanosoma brucei rhodesiense) (UniProt Q95PM0); experiment: Inhibition of recombinant Trypanosoma brucei rhodesain expressed in Pichia pastoris at 20 uM using Z-FR-AMC as substrate and measured at 12 sec interval for 5 mins without preincubation by fluorimetric analysis relative to control
Summary of the method: (§3)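 Run with no pre-incubation or with 10 min enzyme-compound pre-incubation. Fluorescence read at 340/440 nm. Concentration was set by solubility under assay conditions. Inhibition is against DMSO, with E-64 as positive control; triplicate.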

[12] = biological target: Rhodesain (Trypanosoma brucei rhodesiense) (UniProt Q95PM0); experiment: Inhibition of recombinant Trypanosoma brucei rhodesain expressed in Pichia pastoris at 20 uM using Z-FR-AMC as substrate preincubated for 10 mins followed by substrate addition and measured at 12 sec interval for 5 mins by fluorimetric analysis relative to control; conditions: time 15.0 min; summary of the method: as §3
[13] = system: Trypanosoma brucei brucei; experiment: Trypanocidal activity against Trypanosoma brucei brucei Squib 427 assessed as reduction in parasite viability; type: functional, organism-based
[14] = system: Trypanosoma brucei rhodesiense; experiment: Trypanocidal activity against Trypanosoma brucei rhodesiense STI B900 assessed as reduction in parasite viability; type: functional, organism-based
[15] = system: Schistosoma mansoni; experiment: Inhibition of recombinant Schistosoma mansoni SmCB1 expressed in Pichia pastoris at 5 uM using Z-FR-AMC as substrate and measured at 23 sec interval for 30 mins without preincubation by fluorimetric analysis relative to control
Summary of the method: (§4)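 SmCB1 (recombinant, 8 nM) in 0.1 M sodium acetate pH 5.5 with 0.01% Triton X-100 and 4 mM β-mercaptoethanol. Compound at 5 µM, either not pre-incubated or pre-incubated 10 min with enzyme. Z-FR-AMC 20 µM, fluorescence 340/440 nm every 23 s for 30 min. Inhibition is versus DMSO, with E-64 control; each condition in duplicate.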

[16] = system: Schistosoma mansoni; experiment: Inhibition of recombinant Schistosoma mansoni SmCB1 expressed in Pichia pastoris at 5 uM using Z-FR-AMC as substrate preincubated for 10 mins followed by substrate addition and measured at 23 sec interval for 30 mins by fluorimetric analysis relative to control; summary of the method: as §4
[17] = system: Trypanosoma cruzi; experiment: Trypanocidal activity against Trypanosoma cruzi Tulahuen C4 assessed as reduction in parasite viability; type: functional, organism-based
[18] = biological target: Cruzipain (Trypanosoma cruzi) (UniProt P25779); experiment: Inhibition of recombinant Trypanosoma cruzi cruzain at 100 uM using Z-FR-AMC as substrate and measured at 12 sec interval for 5 mins without preincubation by fluorimetric analysis relative to control; summary of the method: as §2
[19] = biological target: Cruzipain (Trypanosoma cruzi) (UniProt P25779); experiment: Inhibition of recombinant Trypanosoma cruzi cruzain at 100 uM using Z-FR-AMC as substrate preincubated for 10 mins followed by substrate addition and measured at 12 sec interval for 5 mins by fluorimetric analysis relative to control; conditions: time 15.0 min; summary of the method: as §2
[20] = biological target: Rhodesain (Trypanosoma brucei rhodesiense) (UniProt Q95PM0); experiment: Inhibition of recombinant Trypanosoma brucei rhodesain expressed in Pichia pastoris at 100 uM using Z-FR-AMC as substrate and measured at 12 sec interval for 5 mins without preincubation by fluorimetric analysis relative to control; summary of the method: as §3
[21] = biological target: Rhodesain (Trypanosoma brucei rhodesiense) (UniProt Q95PM0); experiment: Inhibition of recombinant Trypanosoma brucei rhodesain expressed in Pichia pastoris at 100 uM using Z-FR-AMC as substrate preincubated for 10 mins followed by substrate addition and measured at 12 sec interval for 5 mins by fluorimetric analysis relative to control; conditions: time 15.0 min; summary of the method: as §3
[22] = biological target: Cruzipain (Trypanosoma cruzi) (UniProt P25779); experiment: Inhibition of recombinant Trypanosoma cruzi cruzain at 100 uM preincubated for 10 mins in presence of 0.1% Triton X-100 relative to control
Summary of the method: (§5)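 To test detergent sensitivity, cruzain was pre-incubated 10 min at room temperature with compound with no Triton X-100, 0.01% or 0.1% Triton X-100. Cleavage of Z-FR-AMC was then followed at pH 5.5 in acetate buffer. Percent inhibition was compared across detergent levels.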

[23] = biological target: Cruzipain (Trypanosoma cruzi) (UniProt P25779); experiment: Inhibition of recombinant Trypanosoma cruzi cruzain at 100 uM preincubated for 10 mins in presence of 0.01% Triton X-100 relative to control; summary of the method: as §5
[24] = biological target: Cruzipain (Trypanosoma cruzi) (UniProt P25779); experiment: Inhibition of recombinant Trypanosoma cruzi cruzain at 100 uM preincubated for 10 mins in absence of Triton X-100 relative to control; summary of the method: as §5
[25] = biological target: Cruzipain (Trypanosoma cruzi) (UniProt P25779); experiment: Inhibition of recombinant Trypanosoma cruzi cruzain at 100 uM preincubated with BSA for 5 mins followed by incubation with enzyme for 5 mins followed by substrate addition relative to control; conditions: time 10.0 min
Summary of the method: (§6)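 For BSA sensitivity, compound was held 5 min with BSA (2 mg/mL in 0.001% Triton X-100), then 5 min with 1 nM cruzain, before substrate was added and activity monitored. Parallel runs omitted BSA under otherwise identical conditions.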

[26] = biological target: Cruzipain (Trypanosoma cruzi) (UniProt P25779); experiment: Inhibition of recombinant Trypanosoma cruzi cruzain at 100 uM preincubated with enzyme for 5 mins followed by substrate addition in absence of BSA relative to control; summary of the method: as §6
[27] = biological target: Cruzipain (Trypanosoma cruzi) (UniProt P25779); experiment: Inhibition of recombinant Trypanosoma cruzi cruzain at 10 uM preincubated for 10 mins in presence of 0.1% Triton X-100 relative to control; summary of the method: as §5
[28] = biological target: Cruzipain (Trypanosoma cruzi) (UniProt P25779); experiment: Inhibition of recombinant Trypanosoma cruzi cruzain at 10 uM preincubated for 10 mins in presence of 0.01% Triton X-100 relative to control; summary of the method: as §5
[29] = biological target: Cruzipain (Trypanosoma cruzi) (UniProt P25779); experiment: Inhibition of recombinant Trypanosoma cruzi cruzain at 10 uM preincubated for 10 mins in absence of Triton X-100 relative to control; summary of the method: as §5
[30] = biological target: Cruzipain (Trypanosoma cruzi) (UniProt P25779); experiment: Inhibition of recombinant Trypanosoma cruzi cruzain at 10 uM preincubated with BSA for 5 mins followed by incubation with enzyme for 5 mins followed by substrate addition relative to control; conditions: time 10.0 min; summary of the method: as §6
[31] = biological target: Cruzipain (Trypanosoma cruzi) (UniProt P25779); experiment: Inhibition of recombinant Trypanosoma cruzi cruzain at 10 uM preincubated with enzyme for 5 mins followed by substrate addition in absence of BSA relative to control; summary of the method: as §6

Cruzipain (Trypanosoma cruzi), sequence (P25779 123-467 limits assumed): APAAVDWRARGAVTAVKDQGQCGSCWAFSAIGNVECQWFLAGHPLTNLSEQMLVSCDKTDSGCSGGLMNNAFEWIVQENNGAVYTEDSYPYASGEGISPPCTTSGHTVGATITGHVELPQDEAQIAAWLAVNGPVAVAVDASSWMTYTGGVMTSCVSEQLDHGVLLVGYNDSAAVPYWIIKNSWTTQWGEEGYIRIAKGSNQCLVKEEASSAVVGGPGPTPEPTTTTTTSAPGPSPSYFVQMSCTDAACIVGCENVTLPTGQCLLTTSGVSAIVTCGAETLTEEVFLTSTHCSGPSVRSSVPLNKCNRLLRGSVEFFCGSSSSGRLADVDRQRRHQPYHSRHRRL

## CCOc1ccc(/C=C/c2nc(=O)c3ccccc3o2)cc1
[1]
  inhibition: 30.1%
[2]
  inhibition: 88.6%
[3]
  inhibition: 32.7%
[4]
  inhibition: 67%
[5]
  inhibition: 10%
[6]
  inhibition: 3%
[7]
  inhibition: 8%
[8]
  inhibition: 0%
[9]
  inhibition: 15%
[10]
  inhibition: 10%
[11]
  inhibition: 14%
[12]
  inhibition: 0%
[13]
  IC50: 32 µM

## Cc1nc2ccccc2c(O)c1CC=C(Cl)Cl
[1]
  inhibition: 61.5%
[2]
  inhibition: 99.1%
[3]
  inhibition: 43.4%
[4]
  inhibition: 77.1%
[5]
  inhibition: 4%
[6]
  inhibition: 11%
[7]
  inhibition: 5%
[8]
  inhibition: 2%
[9]
  inhibition: 3%
[10]
  inhibition: 7%
[11]
  inhibition: 4%
[12]
  inhibition: 3%
[13]
  IC50: 32 µM
[14]
  IC50: 32 µM

## Cc1cc(NC(=O)c2cccc(C(F)(F)F)c2)n(-c2nc(-c3ccc4c(c3)OCO4)cs2)n1
[1]
  inhibition: 18.4%
[2]
  inhibition: 42%
[3]
  inhibition: 41%
[4]
  inhibition: 69.4%
[15]
  inhibition: 0%
[16]
  inhibition: 47.3%

## CC(=O)c1ccc(NC(=O)CSc2nc(-c3ccccc3Cl)ns2)cc1
[1]
  inhibition: 55.2%
[2]
  inhibition: 76.6%
[3]
  inhibition: 39.9%
[4]
  inhibition: 67.5%
[5]
  inhibition: 10%
[6]
  inhibition: 23%
[7]
  inhibition: 10%
[8]
  inhibition: 43%
[17]
  IC50: 32 µM
[13]
  IC50: 32 µM
[14]
  IC50: 32 µM

## FC(F)(F)c1cccc(CNC2CCN(CCc3ccccc3)CC2)c1
[1]
  inhibition: 23.1%
[2]
  inhibition: 65.1%
[3]
  inhibition: 20.3%
[4]
  inhibition: 70.8%
[5]
  inhibition: 0%
[6]
  inhibition: 6%
[7]
  inhibition: 1%
[8]
  inhibition: 8%
[18]
  inhibition: 7%
[19]
  inhibition: 22%
[20]
  inhibition: 12%
[21]
  inhibition: 14%

## Cc1cc(Nc2ccc(C)c(Cl)c2)n2nc(C(F)(F)F)nc2n1
[1]
  inhibition: 23.9%
[2]
  inhibition: 47.2%
[3]
  inhibition: 27.7%
[4]
  inhibition: 57.8%
[5]
  inhibition: 2%
[6]
  inhibition: 4%
[7]
  inhibition: 5%
[8]
  inhibition: 1%
[18]
  inhibition: 25%
[19]
  inhibition: 16%
[20]
  inhibition: 16%
[21]
  inhibition: 15%
[13]
  IC50: 32 µM

## COCCNCC(O)Cn1c2ccc(Cl)cc2c2cc(Cl)ccc21 (centres undefined)
[1]
  inhibition: 18.4%
[2]
  inhibition: 42.1%
[3]
  inhibition: 33.6%
[4]
  inhibition: 62.4%
[5]
  inhibition: 14%
[6]
  inhibition: 28%
[7]
  inhibition: 14%
[8]
  inhibition: 3%
[18]
  inhibition: 50%
[19]
  inhibition: 67%
[20]
  inhibition: 38%
[21]
  inhibition: 48%
[22]
  inhibition: 47.3%
[23]
  inhibition: 25.5%
[24]
  inhibition: 100%
[25]
  inhibition: 61.3%
[26]
  inhibition: 87.9%
[13]
  IC50: 0.7 µM
[14]
  IC50: 0.4 µM

## c1ccc(-c2ccc(-c3nc4ccccc4[nH]3)cc2)cc1
[1]
  inhibition: 77%
[2]
  inhibition: 87.1%
[3]
  inhibition: 42.2%
[4]
  inhibition: 52.9%
[5]
  inhibition: 33%
[6]
  inhibition: 38%
[7]
  inhibition: 14%
[8]
  inhibition: 52%
[27]
  inhibition: 7.3%
[28]
  inhibition: 38.4%
[29]
  inhibition: 100%
[30]
  inhibition: 29%
[31]
  inhibition: 41.3%
[17]
  IC50: 32 µM
[13]
  IC50: 32 µM
[14]
  IC50: 32 µM
